Assay results pooled from the literature.
Protocols differ between the studies behind these lines.
HTR2A: 5-hydroxytryptamine receptor 2A (HTR2A, Homo sapiens, UniProt P28223)
Oprm1: Mu-type opioid receptor (Oprm1, Mus musculus, UniProt P42866)
SIGMAR1: Sigma non-opioid intracellular receptor 1 (SIGMAR1, Homo sapiens, UniProt Q99720)

| Compound | target | test | conditions | endpoint | result |
| --- | --- | --- | --- | --- | --- |
| NCCc1c[nH]c2ccc(Cl)cc12 | HTR2A | ligand displacement, radioligand | – | Ki | 889 nM |
| O=C(N[C@@H]1C=C[C@@]2(O)[C@H]3Cc4ccc(O)c5c4[C@@]2(CCN3CC2CC2)[C@H]1O5)c1c[nH]c2cnccc12 | Oprm1 | ligand displacement, radioligand | – | Ki | 0.56 nM |
| NCCc1c[nH]c2cc(F)ccc12 | HTR2A | ligand displacement, radioligand | – | Ki | 606 nM |
| N#Cc1ccccc1-c1cc(-c2ccccn2)cn(-c2ccccc2)c1=O | Glutamate receptor ionotropic, kainate 2 (Grik2, Rattus norvegicus, UniProt P42260) | ion current, patch clamp | – | IC50 | 58 µM |
| O=C(N[C@H]1C=C[C@@]2(O)[C@H]3Cc4ccc(O)c5c4[C@@]2(CCN3CC2CC2)[C@H]1O5)c1n[nH]c2ccccc12 | Oprm1 | ligand displacement, radioligand | – | Ki | 0.33 nM |
| O=[N+]([O-])c1cn2c(n1)OC[C@@H](OCc1ccc(OC(F)(F)F)cc1)C2 | ddn (Mycobacterium tuberculosis, UniProt P9WP15) | binding, fluorescence | – | Kd | 13.9 µM |
| CN1CC[C@@]23CCCC[C@@H]2[C@@H]1Cc1ccc(O)cc13 | SIGMAR1 | ligand displacement, radioligand | – | Ki | 2670 nM |
| COC(=O)/C=C/C(=O)N[C@@H]1CC[C@@]2(O)[C@H]3Cc4ccc(O)c5c4[C@@]2(CCN3CC2CC2)[C@H]1O5 | Kappa-type opioid receptor (OPRK1, Homo sapiens, UniProt P41145, E297K) | ligand displacement, radioligand | cell membranes | IC50 | 0.00429 µM |
| CN[C@@H](C)[C@@H](O)c1ccccc1 | SIGMAR1 | ligand displacement, radioligand | – | Ki | > 10000 nM |
| O=C(N[C@@H]1C=C[C@@]2(O)[C@H]3Cc4ccc(O)c5c4[C@@]2(CCN3CC2CC2)[C@H]1O5)c1c[nH]c2cccnc12 | Oprm1 | ligand displacement, radioligand | – | Ki | 0.41 nM |
